This note sets out measurements from ChEMBL document CHEMBL1153740, “Quassinoids from Eurycoma longifolia” (J Nat Prod, 2009).

For this assay, the system named is HT-1080. The assay is described as follows: Cytotoxicity against human HT1080 cells after 72 hrs by MTT assay. The assay is classed as functional, cell-based. The settings on record: HT-1080, 72 h. The method in brief: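 HT-1080 human fibrosarcoma cells, harvested in exponential growth, seeded at 2 × 10^3 cells/well and left 24 h at 37 °C in humidified 5% CO2 to attach. Exposed to varying concentrations of test compounds in medium for 72 h. MTT (0.5 mg/mL) added for 2 h, formazan extracted with DMSO, absorbance read at 550 nm. Viability and IC50 taken from means of three wells.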
(Tetrazolium assays rely on reduction of a dye to a coloured formazan, in cell work by metabolically active cells.)

In the case of `CC1=CC(=O)O[C@@H]1[C@@]1(C)C[C@H]2OC(=O)[C@H](O)[C@@]3(O)[C@@H](C)[C@@H](O)[C@@]4(O)OC[C@]23[C@@H]14`, the IC50 (as a rule, the midpoint of a concentration-inhibition curve) is greater than 100 µM.

In turn, `C[C@H]1[C@H]2OC(=O)[C@@H]1[C@]1(C)C(=O)C=C3[C@H](C)C[C@H](O)[C@@H](O)[C@]3(C)[C@H]1[C@H]2O` [EURYCOMALIDE A] yielded an IC50 of 90 µM. `CC(=O)O[C@@H]1[C@H](C)[C@]2(O)[C@@H](OC(C)=O)C(=O)O[C@@H]3C[C@H]4C(C)=CC(=O)[C@@H](O)[C@]4(C)[C@H]4[C@]1(O)OC[C@]432`: the IC50 is greater than 100 µM.

In the case of `CC1=CC(=O)[C@@H](O)[C@]2(C)[C@H]3[C@@H](O)[C@H](O)[C@H](C)[C@]4(O)[C@@H](O)C(=O)O[C@H](C[C@@H]12)[C@]34C`, the IC50 is 1.1 µM. As for `COc1cccc2c1C(=O)c1c(O)c3c(c(O)c1C2=O)C[C@@](O)(C(=O)CO)C[C@@H]3O[C@H]1C[C@H](N)[C@H](O)[C@H](C)O1` [DOXORUBICIN], it took 0.53 µM to reach half-maximal inhibition (IC50).

For `CC1=CC(=O)[C@]2(C)[C@H]3[C@@H](O)[C@@H]4OC(=O)[C@@H]([C@H]4C)[C@]3(C)C(=O)C[C@@H]12` [LAURYCOLACTONE A], the IC50 was greater than 100 µM.

In turn, `CC1=CC(=O)[C@@H](O)[C@]2(C)[C@H]3[C@@H](O)[C@@H]4OC(=O)[C@@H]([C@H]4C)[C@]3(C)C(=O)C[C@@]12O` displayed an IC50 of 8.8 µM. For the compound `C[C@H]1[C@H]2OC(=O)[C@@H]1[C@]1(C)C(=O)C=C3[C@@](C)([C@H]1[C@H]2O)[C@H](O)[C@@H](O)[C@H]1O[C@@]31C`, the IC50 was greater than 100 µM. With `CC1=C2C(=O)[C@H](O)[C@]3(C)[C@H]([C@@H](O)[C@@H]4OC(=O)[C@H]3[C@H]4C)[C@@]2(C)[C@H](O)[C@@H](O)C1`, the IC50 is greater than 100 µM. To `CC1=C[C@H](O)[C@@H](O)[C@@]2(C)[C@H]1[C@@H](O)C(=O)[C@@]1(C)[C@H]3C(=O)O[C@H]([C@@H]3C)[C@H](O)[C@@H]12` belongs 65 µM; to `CC1=C[C@H](O)[C@@H](O)[C@@]2(C)C1=CC(=O)[C@]1(C)[C@@H]2[C@@H](O)[C@@H]2OC(=O)[C@H]1[C@H]2C` [EURYCOMALIDE B], 39 µM; to `CC1=CC(=O)[C@@H](O)[C@@]2(C)[C@H]1[C@@H](O)C(=O)[C@@]1(C)[C@H]3C(=O)O[C@H]([C@@H]3C)[C@H](O)[C@@H]12`, 5 µM. `C[C@H]1[C@H]2OC(=O)[C@@H]1[C@]1(C)C(=O)C=C3C4(C)OC4C(=O)[C@@H](O)[C@]3(C)[C@H]1[C@H]2O` (stereo partly drawn) showed an IC50 greater than 100 µM. `C=C1C[C@H](O)[C@@H](O)[C@@]2(C)[C@H]1CC(=O)[C@@]1(C)[C@H]3C(=O)O[C@H]([C@@H]3C)[C@H](O)[C@@H]12` showed an IC50 of 45 µM. `CC1=CC(=O)[C@@H](O)[C@@]2(C)[C@H]1[C@@H](O)[C@H]1OC(=O)C3[C@@H](C)[C@H](O)[C@H](O)[C@H]2[C@]31C` (stereo partly drawn) [LONGILACTONE]: the IC50 was 19 µM. The result for `CC1=CC(=O)[C@@H](O)[C@@]2(C)[C@H]1CC(=O)[C@@]1(C)[C@H]3C(=O)O[C@H]([C@@H]3C)[C@H](O)[C@@H]12` [EURYCOMALACTONE] reads 0.98 µM.

`CC1=CC(=O)[C@@H](O)[C@@]2(C)[C@H]1[C@@H](O)[C@H]1OC(=O)[C@H](O)[C@@]3(O)[C@@H](C)[C@@H](O)[C@H](O)[C@H]2[C@@]13C` had an IC50 of 90 µM.

On to `CC1=CC(=O)[C@@H](O)[C@]2(C)[C@H]3[C@@H](O)[C@@H]4OC(=O)[C@@H]([C@H]4C)[C@]3(C)[C@H](O)C[C@@H]12`, for which half-maximal inhibition (IC50) required 6.2 µM. The compound `CC1=CC(=O)[C@@H](O)[C@@]2(C)C1=CC(=O)[C@]1(C)[C@@H]2[C@@H](O)[C@@H]2OC(=O)[C@H]1[C@H]2C` had an IC50 of 5.3 µM. The result for `CC1=CC(=O)[C@@H](O)[C@]2(C)[C@H]3[C@]4(O)OC[C@@]35[C@@H](C[C@@H]12)OC(=O)[C@H](O)[C@]5(O)[C@@H](C)[C@H]4O` reads 90 µM. The result for `O=c1[nH]cc(F)c(=O)[nH]1` [FLUOROURACIL] reads 5.2 µM.

For `CC1=CC(=O)[C@@]2(C)C1=CC(=O)[C@]1(C)[C@@H]2[C@@H](O)[C@@H]2OC(=O)[C@H]1[C@H]2C` [LAURYCOLACTONE B], the IC50 was greater than 100 µM.

For the compound `CC1=C[C@H](O)[C@@H](O)[C@@]2(C)[C@H]1CC(=O)[C@@]1(C)[C@H]3C(=O)O[C@H]([C@@H]3C)[C@H](O)[C@@H]12` [EURYCOLACTONE E], half-maximal inhibition (IC50) required 7.3 µM.
